Compound activity as filed in PubChem.
This is a sample that favours compounds with a hit; in the whole collection about 2.3% have one here.
HSP90 inh – inhibitors of HSP90 luciferase refolding in rabbit reticulocyte lysate; luciferase refolding luminescence, 3 h; inhibition, % at 5.6 µM; AID 1789; 290,000 compounds, 0.91% hits;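 active means inhibition above the screen-wide mean plus 3 SD, computed separately per campaign, cut at about 16% in these data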;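 further: 0% = DMSO wells and 100% = 60 µM geldanamycin wells; inhibitors lower the luminescence because luciferase stays unfolded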
STAT1 inh – reduces IFN-gamma driven STAT1 reporter signal; AID 920; inhibition, % at 5.5 µM; NIH 3T3 STAT1-luciferase reporter, luminescence; 200,000 compounds, 0.35% hits;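 active means inhibition above a set limit, the mean inhibition across all tested compounds plus 3 SD, cut at about 34% in these data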;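 further: 0% = IFN-gamma with DMSO and 100% = IFN-gamma with 300 µM nifuroxazide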
PPC-1+TRAIL kill – compounds killing PPC-1 cancer cells with TRAIL present (potentiator screen, no TRAIL-free arm); PPC-1 cells + TRAIL, ATPLite viability luminescence; 220,000 compounds, 0.41% hits; AID 1443; cell killing (% activity), % at 4 µM or 5 µM;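 active means cell killing above 50% in the first pass at 4 µM, then a duplicate retest at 5 µM averaging 50% or more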;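 further: plate controls were cells with TRAIL plus DMSO for no effect and medium-only wells lacking cells for full effect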
TRAIL sens C8 – sensitizes caspase-8 expressing cells to TRAIL | NB7+C8 cells + TRAIL, ATPlite viability luminescence | inhibition (viability loss, TRAIL sensitization), % at 10 µM | 360,000 compounds, 1% hits | AID 624354;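 active means compounds causing at least 50% loss of cell viability in the single-dose screen, relative to plate controls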
STAT3 act-1 – STAT3 signaling activation; 190,000 compounds, 0.91% hits; U3A cells, IL-6 STAT3-luciferase reporter, luminescence; 100% = signal with IL-6 EC80 alone; activation (% of control), % at 5.6 µM; AID 871;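 active means activation above the screen-wide mean of compound activation plus 3 SD, cut at about 130% in these data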;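 further: 0% = background luminescence of wells with medium and substrate only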
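System – human U3A cells carrying STAT3-luciferase construct · Probe or stimulus – Interleukin-6, 33 ng/mL · Schedule – compound 1 h, then IL-6 6 h at 37 °C · Signal – luminescence from STAT3-driven luciferase reporter · Evaluation – percent of IL-6-only median luminescence · Benchmarks – IL-6-only high control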
STAT3 inh – inhibitors of IL-6 induced STAT3 signaling | U3A cells, IL-6 STAT3-luciferase reporter, luminescence; host cell line lacks STAT1 | inhibition, % at 5.5 µM | 190,000 compounds, 0.89% hits | AID 862;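 active means inhibition above the mean inhibition across all screened compounds plus 3 SD, cut at about 44% in these data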;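 further: 0% = DMSO only wells and 100% = 100 µM nifuroxazide control wells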
STAT3 act-2 – confirmation of STAT3 signaling activators; shares compounds with STAT3 act-1; U3A STAT3-luciferase reporter, IL-6 potentiation, luminescence; U3A cells lack STAT1; 100 means same as IL-6 alone; potentiation (% of control), % at 5.7 µM; 1,200 compounds, 64% hits;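 active means percent activation of the STAT3 luciferase reporter above a set limit taken from the earlier primary screen, cut at about 130% in these data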;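 further: 0% = background signal of medium plus substrate and 100% = median of IL-6 with DMSO wells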
NFkB act STAT3ct – counter-screen for STAT3 activators: NF-kappaB activation | activation (% of control), % at 5.7 µM | AID 1309 | shares compounds with STAT3 act-1 | human cells, NF-kappaB reporter activation | 1,200 compounds, 11% hits; in the data active means activation above about 120%;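 further: reporter induced by TNF-alpha stimulation; 100% = median of stimulated DMSO wells and 0% = no signal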
STAT1 act STAT3c – STAT1 activation in STAT3 activator counter-screen. shares compounds with STAT3 act-1. NIH 3T3 STAT1-luciferase reporter, IFN-gamma, luminescence. activation (% of control), % at 5.7 µM. 1,200 compounds, 13% hits;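 active means activation above the solvent-only control well mean plus 3 SD, set per screening run, cut at about 120% in these data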;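 further: 100% = IFN-gamma with DMSO median signal so 100% means no change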
Active calls of the source: *; . = no result shown.

SMILES	HSP90 inh	STAT1 inh	PPC-1+TRAIL kill	TRAIL sens C8	STAT3 act-1	STAT3 inh	STAT3 act-2	NFkB act STAT3ct	STAT1 act STAT3c
Cc1cccc(C2c3[nH]c4ccccc4c3CCN2C(=O)c2cc(CC(C)C)nc(C)n2)n1 (centres undefined)	-3.3	7.0	15.0	-3.6	152.5*	-42.4	150.5*	108.7	101.5
CCN(C(=O)CSc1ncccc1C(=O)OC(C)C)c1cccc(C)c1	3.1	2.1	-22.6	10.8	104.9	-9.2	.	.	.
COc1ccc(-n2c(=S)[nH]c3ccccc3c2=S)cc1	-0.1	.	.	-17.9	.	.	.	.	.
Cc1ccc(Cn2ccsc2=NC(=O)COC(=O)c2ccc(NC(=O)CC#N)cc2)cc1	.	.	.	5.8	.	.	.	.	.
Nc1nc(N2CCCCC2)c2ncn(C3OC(CO)C(O)C3O)c2n1 (centres undefined)	.	.	.	13.9	.	.	.	.	.
Cc1ccc(-c2ccc(CCC(=O)O)n2-c2cccc(C(=O)O)c2)cc1	2.6	.	.	1.9	.	.	.	.	.
CCOc1ccc(NC(=O)C(Cc2ccccc2)N2C(=O)c3cccc4cccc(c34)C2=O)cc1 (centres undefined)	-1.2	0.4	-12.3	11.5	138.0*	-35.8	118.5	96.3	97.4
Cn1c(SCc2cccnc2)nc2c(c1=O)SCC2	5.5	7.5	10.1	-23.0	102.1	2.4	.	.	.
CCC(C(=O)O/N=C(\N)c1ccc(Cl)cc1)c1ccccc1 (centres undefined)	4.6	-0.2	4.2	32.2	100.4	-0.2	.	.	.
Cn1c2ccccc2c2ncn(CCCN3CCOCC3)c(=O)c21	2.6	5.2	-12.5	11.1	139.8*	-42.0	153.6*	112.2	108.0
Cc1ccc(C(=O)COC(=O)c2cnccn2)cc1	-0.9	-9.4	1.1	-0.3	105.7	0.6	.	.	.
COc1ccc(Cl)cc1C(=O)OCC(=O)Nc1cccnc1Cl	.	.	.	-9.0	.	.	.	.	.
CC(C)n1c(NCc2ccc(N(C)C)cc2)nc2ccccc21	-3.1	4.3	24.6	3.0	102.7	-0.4	.	.	.
NC(=S)N/N=C/c1ccc(-c2ccc(Cl)c(Cl)c2)o1	-4.3	-2.4	23.1	-3.6	191.0*	-102.7	145.3*	109.3	111.0
CCOc1ccc(S(=O)(=O)NCCC(=O)N2CCN(c3ccc(OC)cc3)CC2)cc1	4.3	20.2	7.9	0.4	96.5	12.9	.	.	.
OCCN1CCN(c2nc(-c3ccccc3)c3cc(Cl)ccc3n2)CC1	1.3	7.3	5.7	15.4	88.6	19.6	.	.	.
O=[N+]([O-])c1ccccc1C1Nc2cccc3cccc(c23)N1	2.2	10.9	6.4	-5.8	137.6*	-32.8	121.7	121.7*	99.0
CCOC(=O)C1=C(C)NC(C)=C(C(=O)OCC)C1c1cc2ccc(C)cc2[nH]c1=O	1.8	7.6	6.8	-14.8	143.1*	-46.0	129.2	91.5	98.6
Cc1ccc(C(=O)c2ccc(C)cc2)cc1	0.2	-16.3	19.4	-6.0	98.7	8.2	.	.	.
Cc1cc(NC(=O)CSc2nc(-c3cccs3)cc(C(F)(F)F)n2)no1	2.6	0.0	-2.7	-2.5	100.1	3.6	.	.	.
CC(=O)n1cc(Nc2ccccc2C(=O)O)c2ccccc21	7.8	13.6	-0.5	1.4	155.6*	-60.3	161.9*	107.5	110.7
COCc1ccc(CN2CCc3c([nH]c4ccccc34)C2C(C)(C)C)o1 (centres undefined)	1.0	16.9	10.9	1.8	139.8*	-44.0	141.0*	104.7	92.7
Cc1ccc(NC(=O)/C(C#N)=C/c2cn(CC(=O)NCc3ccco3)c3ccccc23)cc1C	-2.5	2.7	46.4	41.3	112.8	-11.3	.	.	.
COc1cc(NC(=O)c2cc(OC)c(OC)c(OC)c2)ccc1NC(=O)c1cccs1	1.3	.	.	9.1	.	.	.	.	.
O=C1CCc2cc(S(=O)(=O)N3CCCC3C(=O)N3CCN(c4ccccc4F)CC3)ccc2N1 (centres undefined)	2.4	7.9	-0.6	-0.7	95.8	9.9	.	.	.
SMILES	HSP90 inh	STAT1 inh	PPC-1+TRAIL kill	TRAIL sens C8	STAT3 act-1	STAT3 inh	STAT3 act-2	NFkB act STAT3ct	STAT1 act STAT3c
CCN(CC)S(=O)(=O)c1cccc(NC(=O)CC2CCCC2)c1	-5.8	.	.	-5.0	.	.	.	.	.
Cc1ccn2c(=O)c(C(=O)NC3CCCCC3C)c(O)nc2c1 (centres undefined)	.	.	.	22.6	.	.	.	.	.
COc1ccc2[nH]c(-c3cccc(F)c3)cc(=O)c2c1	-3.9	-30.2	7.0	25.1	148.1*	-60.4	119.5	130.1*	125.5*
CCOC(=O)c1ccccc1NC(=O)Cn1c(-c2nonc2N)nc2ccccc21	5.0	1.5	19.5	0.2	136.4*	-35.6	104.7	129.3*	111.1
CCC(C)N1C(=O)c2ccccc2C1C(=O)NC1CCCCCC1 (centres undefined)	0.1	6.3	-22.4	-26.9	97.0	8.2	.	.	.
Cc1c(C(=O)Nc2ccccn2)oc2ccccc12	3.6	-27.7	35.6	13.1	154.1*	-59.3	217.6*	142.2*	172.7*
O=C(c1ccccc1)N1CCN2C(=O)c3ccccc3C12c1ccc(Cl)cc1 (centres undefined)	8.0	26.9	15.6	-5.4	417.8*	-375.8	282.6*	112.0	75.0
COc1ccc(NC(=O)Nc2cccs2)cc1OC	2.4	-22.7	5.2	15.4	101.8	3.4	.	.	.
COc1ccc(OC)c2c1sc(=NC(=O)c1ccco1)n2C	-0.2	-6.0	6.5	4.0	166.4*	-76.2	138.6*	105.2	105.0
O=C(CSc1nc2c([nH]c3ccccc32)c(=O)n1-c1ccc(F)cc1)NCc1ccco1	2.9	14.0	25.3	9.9	142.1*	-40.0	118.8	94.0	87.2
O=C(c1cc(F)ccc1F)C1CCCN(C(=O)CCCN2CCCCC2=O)C1 (centres undefined)	3.1	8.9	12.0	-8.5	101.1	0.0	.	.	.
CC(=O)Nc1nc(-c2ccc(Cl)cc2)nc(C)c1C(C)=O	1.1	11.7	14.6	-8.1	136.8*	-41.8	121.6	103.5	96.2
CC(=O)Nc1ccc(S(=O)(=O)NNC(=O)NC23CC4CC(CC(C4)C2)C3)cc1	2.1	.	.	-18.4	.	.	.	.	.
N#Cc1ccc(Cn2c(=O)oc3ccccc32)cc1	-4.0	.	.	-10.5	.	.	.	.	.
NNC(=O)c1ccc2ccccc2n1	-0.4	0.7	6.1	-2.7	144.1*	-38.0	140.6*	104.6	99.9
O=C(O)c1ccc(Nc2nc3ccccc3nc2NS(=O)(=O)c2cccs2)cc1	-5.1	.	.	-7.2	.	.	.	.	.
COc1ccc(CNC(=O)C2CCN(S(=O)(=O)c3ccc4c(c3)N(C(C)=O)CCO4)CC2)cc1	-1.9	.	.	-18.2	.	.	.	.	.
